# Measurements: PMC3145007 (Journal of the American Chemical Society, 2011)
# “Also recorded” adds a separate entry of the source.
# What was measured:
# [1] = in vivo distribution of PREPL inhibitor to brain by LC-MS/MS; conditions: mouse, 1 mg/kg intraperitoneal, 30 minutes, brain extract, MRM
# PREPL [2] = target: T1, PREPL (Mus musculus, UniProt Q8C167); assay: MUGB; format: biochemical
# PREPL [3] = target: T1, PREPL; assay: competitive gel-based ABPP in PREPL-spiked mouse brain proteome; format: biochemical; conditions: 50 μM inhibitor, brain proteome 1 mg/mL spiked with 40 nM PREPL, FP-Rh
# In short: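 Brain proteome diluted to 1 mg/mL in PBS pH 7.4 and spiked with recombinant His-tagged mouse PREPL (E. coli-expressed, Ni-IMAC purified), with Pluronic at 0.01% final. Test compound or DMSO preincubated 30 min at room temperature. FP-Rh at 0.5 μM final for 15 min, then SDS-loading-buffer quench. Samples run on 10% SDS-PAGE, scanned in-gel for fluorescence, and PREPL bands quantified for labeling extent.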
# PEP = PEP (Mus musculus, UniProt Q9QUR6); assay: PEP selectivity assay; format: biochemical; conditions: 20 μM inhibitor; >20% reduction in PEP activity = cross-reactive
# PREPL [4] = target: T1, PREPL; assay: in situ ABPP assay in PREPL-transfected Neuro2A cells; format: cell-based; conditions: 50 μM inhibitor in media
# In short: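 Neuro2A cells plated at 1.5 × 10^6 per well and transfected next day with mouse PREPL plasmid by lipofection. Two days later, medium replaced with medium containing test compound for 1.5 h. Cell-permeable FP-alkyne then added (10 μM final) for 1 h. Cells PBS-washed, scraped, lysed by 7 freeze-thaw cycles and spun at 20,000 x g. Lysate at 4 mg/ml clicked with rhodamine-azide/TCEP/ligand/CuSO4 for 1 h, then resolved by SDS-PAGE.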
# PREPL [5] = target: T1, PREPL; assay: gel-based ABPP IC50 determination with recombinant PREPL and FP-Rh; format: biochemical
# T1 sequence (Q8C167 88-725): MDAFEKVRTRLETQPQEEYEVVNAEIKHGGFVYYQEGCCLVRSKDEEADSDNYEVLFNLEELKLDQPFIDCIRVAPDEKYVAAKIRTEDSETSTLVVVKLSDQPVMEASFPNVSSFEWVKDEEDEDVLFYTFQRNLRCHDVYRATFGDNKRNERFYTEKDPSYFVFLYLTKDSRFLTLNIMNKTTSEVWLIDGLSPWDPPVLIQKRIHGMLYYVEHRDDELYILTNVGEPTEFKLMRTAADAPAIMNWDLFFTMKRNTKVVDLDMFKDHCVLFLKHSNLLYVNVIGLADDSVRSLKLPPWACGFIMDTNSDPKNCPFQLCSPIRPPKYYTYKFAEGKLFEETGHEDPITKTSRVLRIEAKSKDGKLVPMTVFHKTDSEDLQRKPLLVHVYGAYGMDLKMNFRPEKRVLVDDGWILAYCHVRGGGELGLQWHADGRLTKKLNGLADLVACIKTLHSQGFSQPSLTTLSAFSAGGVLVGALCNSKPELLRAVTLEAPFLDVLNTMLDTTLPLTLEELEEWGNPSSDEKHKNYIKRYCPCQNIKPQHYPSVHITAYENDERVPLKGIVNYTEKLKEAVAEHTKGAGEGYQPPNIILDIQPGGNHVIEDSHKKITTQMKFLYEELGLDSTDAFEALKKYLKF
# PEP, sequence (Q9QUR6 whole entry): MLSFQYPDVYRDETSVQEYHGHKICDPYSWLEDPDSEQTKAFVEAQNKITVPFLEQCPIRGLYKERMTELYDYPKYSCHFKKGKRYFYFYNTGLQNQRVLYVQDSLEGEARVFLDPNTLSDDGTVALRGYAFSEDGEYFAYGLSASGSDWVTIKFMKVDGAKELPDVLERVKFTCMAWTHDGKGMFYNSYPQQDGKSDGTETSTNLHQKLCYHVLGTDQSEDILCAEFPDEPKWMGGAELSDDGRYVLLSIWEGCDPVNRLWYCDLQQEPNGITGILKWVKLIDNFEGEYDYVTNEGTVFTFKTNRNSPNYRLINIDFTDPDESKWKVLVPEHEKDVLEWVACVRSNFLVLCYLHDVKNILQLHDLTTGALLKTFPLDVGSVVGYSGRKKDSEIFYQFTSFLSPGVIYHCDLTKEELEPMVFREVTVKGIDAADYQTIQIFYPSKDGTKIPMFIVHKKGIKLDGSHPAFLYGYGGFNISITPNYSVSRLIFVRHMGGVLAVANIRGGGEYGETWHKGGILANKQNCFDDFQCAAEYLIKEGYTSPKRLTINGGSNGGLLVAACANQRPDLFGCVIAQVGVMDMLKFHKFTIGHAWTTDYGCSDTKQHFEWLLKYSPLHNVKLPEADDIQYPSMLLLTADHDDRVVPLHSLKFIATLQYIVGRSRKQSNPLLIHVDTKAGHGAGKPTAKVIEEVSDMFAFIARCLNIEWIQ
compound,measurement,setting,value
"CC(C)Cc1[nH]c(=O)c(C#N)c2c1CCC2 [compound 8, 1-isobutyl-3-oxo-3,5,6,7-tetrahydro-2H-cyclopenta[c]pyridine-4-carbonitrile]",presence in brain / crossing of blood-brain barrier,[1],strong signal; also recorded: able to cross the blood-brain barrier
same,inhibition of MUGB breakdown by PREPL,PREPL [2],inhibited breakdown of MUGB by PREPL
same,inhibition of PREPL in complex (brain) proteome,PREPL [3],able to inhibit PREPL in a complex proteome; also recorded: most potent carbonitrile inhibitor in the brain proteome ABPP assay; also recorded: selectively inhibit PREPL in brain proteomes
same,crossreactivity against PEP,PEP,non-crossreactive
same,inhibition of PREPL in cells (in situ),PREPL [4],able to cross the cell membrane and inhibit PREPL intracellularly; also recorded: lighter band on the gel
same,IC50,PREPL [5],3 to 12 µM
